From ChEMBL document CHEMBL4673250, “Analogs of nitrofuran antibiotics are potent GroEL/ES inhibitor pro-drugs” (Bioorg Med Chem, 2020) come the findings set out here.

The term EC50 denotes the concentration needed to bring the measured effect to its halfway point. One may read the IC50 as the concentration that gives 50% inhibition. The term CC50 denotes the concentration that lowers cell viability or growth by half.

One data set has as its system Enterococcus faecium. The data set is described as follows: Antibacterial activity against Enterococcus faecium ATCC 19434 assessed as reduction in bacterial growth by serial dilution method. The class given is functional, organism-based.
Another data set deals with Staphylococcus aureus. Put plainly: Antibacterial activity against Staphylococcus aureus ATCC 25923 assessed as reduction in bacterial growth by serial dilution method. The class given is functional, organism-based.
The next data set relates to Klebsiella pneumoniae. The data set is described as follows: Antibacterial activity against Klebsiella pneumoniae ATCC 13883 assessed as reduction in bacterial growth by serial dilution method. The class given is functional, organism-based.
Another data set has as its system Acinetobacter baumannii. The data set is described as follows: Antibacterial activity against Acinetobacter baumannii ATCC 19606 assessed as reduction in bacterial growth by serial dilution method. The class given is functional, organism-based. Particulars: ATCC 19606 = CIP 70.34 = JCM 6841.
For a further data set, the system named is Pseudomonas aeruginosa. Put plainly: Antibacterial activity against Pseudomonas aeruginosa ATCC 10145 assessed as reduction in bacterial growth by serial dilution method. The class given is functional, organism-based.
The next data set deals with Enterobacter cloacae. The data set is described as follows: Antibacterial activity against Enterobacter cloacae ATCC 13047 assessed as reduction in bacterial growth by serial dilution method. The class given is functional, organism-based.
Data set [1] has as its system Escherichia coli. The data set is described as follows: Antibacterial activity against Escherichia coli assessed as reduction in bacterial growth by serial dilution method. The class given is functional, organism-based. In outline: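 Liquid-culture proliferation in media supplemented with physiological free calcium and magnesium; cultures started at OD600 = 0.01, exposed to 8-point 3-fold dilution series (100 μM to 46 nM), grown to mid-log phase (OD600 ~0.4–0.6), then final OD600 read. E. coli strain NEB 5-alpha (DH5α derivative).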

Data set [2] addresses T1, E. coli GroEL/ES (Escherichia coli, UniProt P0A6F5). Put plainly: Inhibition of Escherichia coli GroEL/ES-mediated refolding of the denatured malate dehydrogenase. The class given is protein-complex assay. In outline: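 E. coli GroEL/ES-mediated refolding of denatured MDH as the reporter enzyme. IC50 values are averages from at least four replicates. […] GroEL tetradecamer is present at 50 nM during the refolding cycle. DMSO serves as the negative control.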

For data set [3], the target named is T1, E. coli GroEL/ES. The data set is described as follows: Inhibition of Escherichia coli GroEL/ES-mediated refolding of the denatured malate dehydrogenase in presence of Escherichia coli type 1 NfsB nitroreductase. The class given is protein-complex assay. In outline: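 GroEL/ES-dMDH refolding with 10 µg/mL E. coli NfsB added to the initial GroEL/ES-dMDH mix. After compound stamping, NADH (2.4 mM stock) is added and the mix is incubated 10 min at 37°C to bioactivate nitrofurans. Compounds during the refolding cycle span 83 µM to 38 nM (3-fold series).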

Another data set relates to FHC. Put plainly: Cytotoxicity against human FHC cells assessed as reduction in cell viability incubated for 48 hrs by alamar blue assay. The class given is cell-based. The essentials: (§1)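 Alamar Blue viability: cells grown to ~80–90% confluency, seeded 1,500 per well and cultured 24 h without compound, then compound added for a further 48 h; resazurin reagent added and fluorescence monitored over time.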
Background: Resazurin is reduced to fluorescent resorufin, in cell work by metabolically active cells.

A short description of data set [4]: Cytotoxicity against human FHs74Int cells assessed as reduction in cell viability incubated for 48 hrs by alamar blue assay. The class given is cell-based. In outline: as §1
Data set [5] in a line: Selectivity index, ratio of CC50 for human FHC cells to EC50 for Escherichia coli. The class given is toxicity. Particulars: read-out: Ratio CC50/EC50.
The nature of data set [6]: Selectivity index, ratio of CC50 for human FHs 74 cells to EC50 for Escherichia coli. The settings on record: read-out: Ratio CC50/EC50. The class given is toxicity.
In data set [7] the test system is Escherichia coli. Put plainly: Antibacterial activity against Escherichia coli assessed as reduction in bacterial growth measured for 12 day serial passage incubated for 24 hrs by serial dilution method. The class given is functional, organism-based. The essentials:
(§2)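 NEB 5-alpha E. coli (DH5α derivative); 12-day liquid-culture serial passage. Dilute culture (OD600 = 0.01) grown 24 h with inhibitors in dose-response, in duplicate. EC50 taken from OD600 readings. Each day, bacteria were sub-cultured from the well with the highest inhibitor concentration still reaching OD600 > 0.2. Resistant strains were retested in a follow-up 24 h proliferation assay after 4×12 h passages without inhibitor, and were cross-tested against the other inhibitors.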

The test system of data set [8] is Escherichia coli. Put plainly: Antibacterial activity against Nitrofurantoin-resistant Escherichia coli assessed as reduction in bacterial growth measured for 12 day serial passage incubated for 24 hrs by serial dilution method. The class given is functional, organism-based. The essentials: as §2
The subject of data set [9] is Escherichia coli. Put plainly: Antibacterial activity against Nifuroxazide-resistant Escherichia coli assessed as reduction in bacterial growth measured for 12 day serial passage incubated for 24 hrs by serial dilution method. The class given is functional, organism-based. The essentials: as §2
Data set [10] relates to Escherichia coli. Put plainly: Antibacterial activity against Escherichia coli harbouring NfsA and NfsB mutant assessed as reduction in bacterial growth measured for 12 day serial passage incubated for 24 hrs by serial dilution method. The class given is functional, organism-based. The essentials: as §2
Data set [11] concerns Escherichia coli. Put plainly: Antibacterial activity against 5-chloro-N-[(5-nitro-2-furyl)methyleneamino]thiophene-2-carboxamide-resistant Escherichia coli assessed as reduction in bacterial growth measured for 12 day serial passage incubated for 24 hrs by serial dilution method. The class given is functional, organism-based. The essentials: as §2

Active and inactive are the calls of the source. The rule behind the calls is not given here.

T1 sequence (P0A6F5 whole entry, looked up): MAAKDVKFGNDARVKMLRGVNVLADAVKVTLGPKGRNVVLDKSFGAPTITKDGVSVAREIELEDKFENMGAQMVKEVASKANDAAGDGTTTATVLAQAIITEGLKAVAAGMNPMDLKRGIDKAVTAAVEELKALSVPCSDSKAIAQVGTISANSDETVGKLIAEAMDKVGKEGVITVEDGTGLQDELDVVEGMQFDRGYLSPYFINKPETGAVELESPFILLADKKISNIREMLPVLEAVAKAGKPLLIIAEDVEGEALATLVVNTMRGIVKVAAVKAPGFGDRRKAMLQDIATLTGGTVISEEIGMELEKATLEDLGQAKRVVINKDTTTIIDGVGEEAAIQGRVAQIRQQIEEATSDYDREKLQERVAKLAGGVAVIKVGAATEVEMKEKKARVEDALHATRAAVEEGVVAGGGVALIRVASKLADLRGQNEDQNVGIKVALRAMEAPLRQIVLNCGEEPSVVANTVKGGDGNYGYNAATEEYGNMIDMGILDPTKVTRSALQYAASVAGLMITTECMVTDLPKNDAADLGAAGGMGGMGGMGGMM

`O=C(N/N=C/c1ccc([N+](=O)[O-])o1)c1cccs1`: the concentration for a half-maximal effect (EC50) was 24 µM with Enterococcus faecium; 7.1 µM with Staphylococcus aureus; 16 µM with Klebsiella pneumoniae; 82 µM in the data set with Acinetobacter baumannii; above 100 µM in the data set with Pseudomonas aeruginosa; 40 µM in the data set with Enterobacter cloacae. The EC50 in the data set with Escherichia coli [1] stood at 0.42 µM. Further, the IC50 is above 100 µM at E. coli GroEL/ES [2] and 7.7 µM at E. coli GroEL/ES [3]. For the same compound, the CC50 with FHC was 83 µM; in data set [4], 71 µM. Moreover, the selectivity ratio stood at 198 in data set [5] and 168 in data set [6].
Turning to `O=C(N/N=C/c1ccc([N+](=O)[O-])o1)c1ccncc1`, the half-maximal effective concentration (EC50) with Enterococcus faecium is 13 µM; in the data set with Staphylococcus aureus it was 9.5 µM; with Klebsiella pneumoniae, 42 µM; in the data set with Acinetobacter baumannii it was 54 µM; in the data set on Pseudomonas aeruginosa it was above 100 µM; in the data set on Enterobacter cloacae, 73 µM. In the data set on Escherichia coli [1], the EC50 worked out at 2.4 µM. Further, the IC50 against E. coli GroEL/ES [2] was above 100 µM; at E. coli GroEL/ES [3], 23 µM. Further, the CC50 was found to be 61 µM with FHC and 90 µM in [4]. Besides, the selectivity ratio was determined as 26 in [5] and 38 in [6].
For the compound `O=C1CN(/N=C/c2ccc([N+](=O)[O-])o2)C(=O)N1` [NITROFURANTOIN], the EC50 in the data set on Escherichia coli [7] is 20 µM; in the data set with Enterococcus faecium, 38 µM; in the data set on Staphylococcus aureus, 27 µM; in the data set with Klebsiella pneumoniae, 40 µM; in the data set with Acinetobacter baumannii it was above 100 µM; with Pseudomonas aeruginosa it was above 100 µM. The results for the EC50 with Enterobacter cloacae and in the data set on Escherichia coli [1] were 36 µM and 0.69 µM, respectively. Moreover, the result in the data set with Escherichia coli [8], in the data set with Escherichia coli [9], in the data set with Escherichia coli [10] and in the data set on Escherichia coli [11] was inactive. Besides, the figures for the IC50 against E. coli GroEL/ES [2] and at E. coli GroEL/ES [3] were above 100 µM and 84 µM, respectively. For the same compound, the CC50 (in the data set on FHC; in [4]) was above 100 µM throughout.
On to `O=C(N/N=C/c1ccc([N+](=O)[O-])o1)c1ccc(Cl)s1`, for which the 50% effective concentration (EC50) in the data set on Escherichia coli [7] was 20 µM; with Enterococcus faecium, 12 µM; with Staphylococcus aureus, 3 µM; in the data set on Klebsiella pneumoniae, 19 µM; with Acinetobacter baumannii, 72 µM; in the data set with Pseudomonas aeruginosa, above 100 µM. Besides, the results for the EC50 with Enterobacter cloacae and in the data set on Escherichia coli [1] were 49 µM and 0.45 µM, respectively. In addition, the outcome with Escherichia coli [8] and in the data set on Escherichia coli [9] was Active. Also, the outcome with Escherichia coli [10] and in the data set on Escherichia coli [11] was inactive. In addition, the half-inhibitory concentration (IC50) at E. coli GroEL/ES [2] turned out to be 88 µM; on E. coli GroEL/ES [3], 3.2 µM. Also, the CC50 in the data set with FHC worked out at 53 µM; in data set [4], 85 µM. The selectivity ratio is 119 in data set [5] and 190 in data set [6].
Consider `COc1ccc(C(=O)N/N=C/c2ccc([N+](=O)[O-])o2)cc1`, for which the EC50 with Enterococcus faecium was 22 µM; with Staphylococcus aureus, 8.1 µM; in the data set with Klebsiella pneumoniae, above 100 µM; with Acinetobacter baumannii it was above 100 µM; in the data set with Pseudomonas aeruginosa it was above 100 µM; with Enterobacter cloacae, above 100 µM. For the same compound, the concentration giving a half-maximal response (EC50) in the data set on Escherichia coli [1] came out at 1.9 µM. Also, the IC50 on E. coli GroEL/ES [2] was 69 µM; on E. coli GroEL/ES [3] it was 10 µM. In addition, the 50% cytotoxic concentration (CC50) was above 100 µM with FHC and 75 µM in data set [4]. The selectivity ratio in data set [6] was 40.
For `O=C(N/N=C/c1ccc([N+](=O)[O-])o1)c1ccccc1`, the EC50 was 31 µM in the data set with Enterococcus faecium; 10 µM with Staphylococcus aureus; 36 µM in the data set on Klebsiella pneumoniae; above 100 µM in the data set on Acinetobacter baumannii; above 100 µM in the data set on Pseudomonas aeruginosa; above 100 µM in the data set with Enterobacter cloacae. In the data set on Escherichia coli [1], the EC50 turned out to be 2.1 µM. The results for the IC50 at E. coli GroEL/ES [2] and on E. coli GroEL/ES [3] were above 100 µM and 12 µM, respectively. Besides, the values for the CC50 (with FHC; in data set [4]) were above 100 µM and 94 µM, respectively. Besides, the selectivity ratio in data set [5] is above 48; in [6] it was 45.
For the compound `CN(C)c1ccc(C(=O)N/N=C/c2ccc([N+](=O)[O-])o2)cc1`, the EC50 with Enterococcus faecium was above 100 µM; with Staphylococcus aureus, 34 µM; in the data set with Klebsiella pneumoniae, above 100 µM; in the data set with Acinetobacter baumannii, above 100 µM; in the data set with Pseudomonas aeruginosa, above 100 µM; with Enterobacter cloacae, above 100 µM. Besides, in the data set on Escherichia coli [1], the EC50 came out at 10 µM. The IC50 on E. coli GroEL/ES [2] came to 26 µM; on E. coli GroEL/ES [3], 12 µM. In addition, the 50% cytotoxic concentration (CC50) in the data set with FHC is above 100 µM; in data set [4] it was 93 µM. Besides, the selectivity ratio is above 10 in data set [5] and 9.3 in data set [6].
Regarding `O=[N+]([O-])c1ccc(O)c2ncccc12` [NITROXOLINE], the EC50 with Enterococcus faecium turned out to be 18 µM; with Staphylococcus aureus it was 9.5 µM; with Klebsiella pneumoniae it was 2.8 µM; in the data set on Acinetobacter baumannii, 2.5 µM; with Pseudomonas aeruginosa, 99 µM; in the data set with Enterobacter cloacae, 6.6 µM. Besides, the EC50 with Escherichia coli [1] is 4 µM.
With `O=C(N/N=C/c1ccc([N+](=O)[O-])o1)c1ccc(O)cc1` [NIFUROXAZIDE], the EC50 in the data set with Escherichia coli [7] was 20 µM; in the data set on Enterococcus faecium, 8.1 µM; in the data set with Staphylococcus aureus, 16 µM; with Klebsiella pneumoniae, 37 µM; with Acinetobacter baumannii, above 100 µM; with Pseudomonas aeruginosa, above 100 µM. Also, the EC50 was 54 µM in the data set on Enterobacter cloacae and 0.87 µM in the data set on Escherichia coli [1]. Also, the result in the data set on Escherichia coli [8], with Escherichia coli [9] and in the data set with Escherichia coli [11] was Active. For the same compound, the outcome in the data set with Escherichia coli [10] was inactive. Besides, the results for the IC50 on E. coli GroEL/ES [2] and at E. coli GroEL/ES [3] were above 100 µM and 19 µM, respectively. Also, the CC50 in the data set with FHC is 61 µM; in [4] it was 79 µM. Besides, the selectivity ratio in [5] was 70; in data set [6], 91.
